Reference: ChEMBL document CHEMBL1275524, “Activities of antifungal agents against yeasts and filamentous fungi: assessment according to the methodology of the European Committee on Antimicrobial Susceptibility Testing” (2008)
In brackets after ≈: the same amount, converted by molar mass.

Tests used:
[1] = Antifungal activity against Rhinocladiella aquaspersa; type: functional
Outline: (§1)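 Dematiaceous fungi were tested by the EUCAST spore-forming mold reference procedure: flat-bottom microdilution plates, RPMI 1640 plus 2% glucose, inoculum 2 × 105 to 5 × 10^5 CFU/ml. Endpoints were read visually at 24 and 48 h. Polyenes and azoles: 100% growth reduction vs drug-free control. CPF: minimum effective concentration. Run in duplicate and repeated twice.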

Candida albicans = test: Antifungal activity against Candida albicans by EUCAST method; type: functional
Outline: (§2)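 Broth microdilution in flat-bottom plates in RPMI 1640 with 2% glucose; inoculum 0.5 × 105 to 2.5 × 10^5 CFU/ml. MICs were read spectrophotometrically at 24 h. AMB endpoint: ≥90% growth reduction vs drug-free control well. Azole and CPF endpoint: 50% reduction in optical density. MFC was taken as the lowest concentration giving 99% killing.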

Nakaseomyces glabratus = test: Antifungal activity against Candida glabrata by EUCAST method; type: functional; outline: as §2
Candida parapsilosis = test: Antifungal activity against Candida parapsilosis by EUCAST method; type: functional; settings: Lodderomyces parapsilosis; outline: as §2
Pichia kudriavzevii = test: Antifungal activity against Candida krusei by EUCAST method; type: functional; outline: as §2
Clavispora lusitaniae = test: Antifungal activity against Candida lusitaniae by EUCAST method; type: functional; outline: as §2
Candida tropicalis = test: Antifungal activity against Candida tropicalis by EUCAST method; type: functional; outline: as §2
[2] = tested on: Meyerozyma guilliermondii; test: Antifungal activity against Candida guilliermondii by EUCAST method; type: functional; outline: as §2
Saccharomyces cerevisiae = test: Antifungal activity against Saccharomyces cerevisiae by EUCAST method; type: functional
Outline: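 EUCAST broth microdilution for yeasts in flat-bottom plates, RPMI 1640 with 2% glucose, inoculum 0.5 × 105 to 2.5 × 10^5 CFU/ml. […] MFC is the lowest concentration giving 99% killing.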

[3] = Antifungal activity against Cryptococcus neoformans var. neoformans by EUCAST method; type: functional; settings: Cryptococcus deneoformans
Outline: (§3)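 EUCAST yeast microdilution, modified for nonfermentative yeasts: plates were sealed and agitated at 350 rpm and 30°C for 48 h.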

Cryptococcus gattii = test: Antifungal activity against Cryptococcus neoformans var. gattii by EUCAST method; type: functional, Cryptococcus bacillisporus; outline: as §3
Trichosporon inkin = test: Antifungal activity against Trichosporon inkin by EUCAST method; type: functional
Outline: (§4)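 Nonfermentative yeasts were tested by the EUCAST microdilution recommendations with one change: plates were sealed and agitated at 350 rpm and 30°C for 48 h.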

Trichosporon asahii = test: Antifungal activity against Trichosporon asahii by EUCAST method; type: functional; outline: as §4
Geotrichum candidum = test: Antifungal activity against Geotrichum candidum by EUCAST method; type: functional
Aspergillus fumigatus = test: Antifungal activity against Aspergillus fumigatus by EUCAST method; type: functional
Aspergillus terreus = test: Antifungal activity against Aspergillus terreus by EUCAST method; type: functional
Aspergillus flavus = test: Antifungal activity against Aspergillus flavus by EUCAST method; type: functional
Aspergillus niger = test: Antifungal activity against Aspergillus niger by EUCAST method; type: functional
Rhizomucor = test: Antifungal activity against Rhizomucor species by EUCAST method; type: functional
Outline: (§5)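 Broth microdilution following the EUCAST reference procedure for spore-forming moulds, in flat-bottom plates with RPMI 1640 plus 2% glucose. Inoculum was 2 × 10^5 to 5 × 10^5 CFU/ml. MICs were read visually at 24 and 48 h as 100% growth reduction versus a drug-free control for polyenes and azoles. MEC was used for caspofungin. Tests were run in duplicate and repeated twice.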

Lichtheimia corymbifera = test: Antifungal activity against Absidia corymbifera by EUCAST method; type: functional
Absidia = test: Antifungal activity against Absidia species by EUCAST method; type: functional
[4] = Antifungal activity against Rhizopus microsporus var. oligosporus by EUCAST method; type: functional; outline: as §5
Rhizopus arrhizus = test: Antifungal activity against Rhizopus oryzae by EUCAST method; type: functional; outline: as §5
Rhizopus = test: Antifungal activity against Rhizopus species by EUCAST method; type: functional; outline: as §5
Mucor hiemalis = test: Antifungal activity against Mucor hiemalis by EUCAST method; type: functional
Mucor = test: Antifungal activity against Mucor species by EUCAST method; type: functional
Cunninghamella = test: Antifungal activity against Cunninghamella species by EUCAST method; type: functional
Scedosporium apiospermum = test: Antifungal activity against Scedosporium apiospermum by EUCAST method; type: functional; outline: as §5
Talaromyces marneffei = test: Antifungal activity against Penicillium marneffei by EUCAST method; type: functional
Penicillium sp. = test: Antifungal activity against Penicillium species by EUCAST method; type: functional
Fusarium solani = test: Antifungal activity against Fusarium solani by EUCAST method; type: functional
Fusarium oxysporum = test: Antifungal activity against Fusarium oxysporum by EUCAST method; type: functional
Sporothrix schenckii = test: Antifungal activity against Sporothrix schenckii by EUCAST method; type: functional; outline: as §5
Curvularia lunata = test: Antifungal activity against Curvularia lunata by EUCAST method; type: functional; outline: as §1
Curvularia australiensis = test: Antifungal activity against Bipolaris australiensis by EUCAST method; type: functional; outline: as §1
[5] = Antifungal activity against Rhinocladiella aquaspersa by EUCAST method; type: functional; outline: as §1

MIC (Candida albicans): 0.12 mg/L (≈ 0.13 µM)
MIC (Nakaseomyces glabratus): 0.41 mg/L (≈ 0.444 µM)
MIC (Candida parapsilosis): 0.3 mg/L (≈ 0.325 µM)
MIC (Pichia kudriavzevii): 0.51 mg/L (≈ 0.552 µM)
MIC (Clavispora lusitaniae): 1.16 mg/L (≈ 1.26 µM)
MIC (Candida tropicalis): 0.38 mg/L (≈ 0.411 µM)
MIC [2]: 1 mg/L (≈ 1.08 µM)
MIC (Saccharomyces cerevisiae): 0.66 mg/L (≈ 0.714 µM)
MIC [3]: 0.75 mg/L (≈ 0.812 µM)
MIC (Cryptococcus gattii): 0.66 mg/L (≈ 0.714 µM)
MIC (Trichosporon inkin): 0.5 mg/L (≈ 0.541 µM)
MIC (Trichosporon asahii): 1.5 mg/L (≈ 1.62 µM)
MIC (Geotrichum candidum): 1.5 mg/L (≈ 1.62 µM)
MIC (Aspergillus fumigatus): 0.69 mg/L (≈ 0.747 µM)
MIC (Aspergillus terreus): 2.82 mg/L (≈ 3.05 µM)
MIC (Aspergillus flavus): 1.51 mg/L (≈ 1.63 µM)
MIC (Aspergillus niger): 1 mg/L (≈ 1.08 µM)
MIC (Rhizomucor): 0.58 mg/L (≈ 0.628 µM)
MIC (Lichtheimia corymbifera): 1 mg/L (≈ 1.08 µM)
MIC (Absidia): 0.8 mg/L (≈ 0.866 µM)
MIC [4]: 1 mg/L (≈ 1.08 µM)
MIC (Rhizopus arrhizus): 3 mg/L (≈ 3.25 µM)
MIC (Rhizopus): 2.08 mg/L (≈ 2.25 µM)
MIC (Mucor hiemalis): 0.86 mg/L (≈ 0.931 µM)
MIC (Mucor): 0.73 mg/L (≈ 0.79 µM)
MIC (Cunninghamella): 2.25 mg/L (≈ 2.43 µM)
MIC (Scedosporium apiospermum): 2.66 mg/L (≈ 2.88 µM)
MIC (Talaromyces marneffei): 1.5 mg/L (≈ 1.62 µM)
MIC (Penicillium sp.): 0.75 mg/L (≈ 0.812 µM)
MIC (Fusarium solani): 1 mg/L (≈ 1.08 µM)
MIC (Fusarium oxysporum): 2.5 mg/L (≈ 2.71 µM)
MIC (Sporothrix schenckii): 2.5 mg/L (≈ 2.71 µM)
MIC (Curvularia lunata): 0.75 mg/L (≈ 0.812 µM)
MIC (Curvularia australiensis): 1 mg/L (≈ 1.08 µM)
MIC [5]: 1 mg/L (≈ 1.08 µM)
SMILES: C[C@@H]1[C@H](O)[C@@H](C)/C=C/C=C/C=C/C=C/C=C/C=C/C=C/[C@H](O[C@@H]2O[C@H](C)[C@@H](O)[C@H](N)[C@@H]2O)C[C@@H]2O[C@](O)(C[C@@H](O)C[C@@H](O)[C@H](O)CC[C@@H](O)C[C@@H](O)CC(=O)O[C@H]1C)C[C@H](O)[C@H]2C(=O)O [AMPHOTERICIN B]
MFC [1]: 1 mg/L (≈ 1.08 µM)
